Reference: ChEMBL document CHEMBL1133668, “Synthesis and antiviral activity of novel anti-VZV 5-substituted uracil nucleosides with a cyclopropane sugar moiety” (J Med Chem, 2000)
≈ marks a conversion by molar mass, not a printed value.

Legend:
Vero = experiment: Tested for cytotoxicity in vero cells, activity is expressed as CC50.; type: functional; conditions: Chlorocebus sabaeus
MRC5 [1] = experiment: Tested for Antiherpetic activity against HSV-1 from Tomioka strain in MRC-5 cell lines.; type: functional, cell-based; conditions: Homo sapiens
Outline: (§1)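 Plaque reduction assay in MRC-5 cells, with HSV-1 Tomioka or HSV-2 strain 186 as the challenge virus. […] MRC-5 cells came from a commercial source.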

[2] = Tested for inhibitory activity against Herpes simplex virus type-1(HSV-1), activity is expressed as IC50.; type: functional
MRC5 [3] = experiment: Tested for Antiherpetic activity against VZV from clinical isolates of MRC-5 cell lines.(average of six isolates); type: functional, cell-based; conditions: Homo sapiens
HEL [4] = experiment: Tested for inhibitory activity against Varicella zoster virus(VZV) by plaque reduction assay using HEL cells; type: functional, cell-based; conditions: Homo sapiens
HEL [5] = experiment: Tested for Antiherpetic activity against VZV from Kawaguchi strain in HEL cell lines.; type: functional, cell-based; conditions: Homo sapiens
MRC5 [6] = experiment: Tested for Antiherpetic activity against HSV-2 from 186 strain in MRC-5 cell lines.; type: functional, cell-based; conditions: Homo sapiens; outline: as §1
HEL [7] = experiment: Tested for Antiherpetic activity against VZV from clinical isolates of HEL cell lines.(average of 11 isolates); type: functional, cell-based; conditions: Homo sapiens

Work on `Nc1nc(O)c2ncn(C[C@]3(CO)C[C@H]3CO)c2n1` yielded a CC50 (Vero) of 240 µg/mL (≈ 905 µM), an IC50 (MRC5 [1]) of 0.0093 µg/mL (≈ 0.0351 µM) and an IC50 [2] of 0.02 µg/mL (≈ 0.0754 µM). It also gave an IC50 (MRC5 [3]) of 0.21 µg/mL (≈ 0.792 µM), an IC50 (HEL [4]) of 0.67 µg/mL (≈ 2.53 µM) and an IC50 (HEL [5]) of 0.67 µg/mL (≈ 2.53 µM). For the same compound, the IC50 (MRC5 [6]) was 0.12 µg/mL (≈ 0.452 µM).

With `C#Cc1cn(CC2(CO)CC2CO)c(=O)[nH]c1=O` (configuration not stated) the CC50 (Vero) was > 500 µg/mL, the IC50 [2] was 310 µg/mL (≈ 1240 µM) and the IC50 (HEL [4]) was > 100 µg/mL.

In the case of `O=c1[nH]c(=O)n(CC2(CO)CC2CO)cc1/C=C/Cl` (configuration not stated), the CC50 (Vero) is reported as > 500 µg/mL, the IC50 [2] is reported as 4.3 µg/mL (≈ 15 µM) and the IC50 (HEL [4]) is reported as 0.07 µg/mL (≈ 0.244 µM).

In the case of `O=c1ccn(CC2(CO)CC2CO)c(=O)[nH]1` (configuration not stated), the CC50 (Vero) is reported as > 500 µg/mL, the IC50 [2] is reported as > 500 µg/mL and the IC50 (HEL [4]) is reported as > 100 µg/mL.

For `Cc1cn(CC2(CO)CC2CO)c(=O)[nH]c1=O` (configuration not stated), the CC50 (Vero) was > 500 µg/mL, the IC50 [2] was > 500 µg/mL and the IC50 (HEL [4]) was > 100 µg/mL.

In the case of `Nc1nc2c(ncn2COCCO)c(=O)[nH]1` [ACYCLOVIR], the CC50 (Vero) is reported as 820 µg/mL (≈ 3640 µM), the IC50 (MRC5 [1]) is reported as 0.29 µg/mL (≈ 1.29 µM) and the IC50 [2] is reported as 0.81 µg/mL (≈ 3.6 µM). The IC50 (MRC5 [6]) was 0.25 µg/mL (≈ 1.11 µM).

`O=c1[nH]c(=O)n([C@@H]2O[C@H](CO)[C@@H](O)[C@H]2O)cc1/C=C/Br` showed an IC50 (MRC5 [1]) of 0.14 µg/mL (≈ 0.401 µM) and an IC50 (MRC5 [3]) of 0.00031 µg/mL (≈ 0.000888 µM).

With `Nc1nc(O)c2ncn(CCC(CO)CO)c2n1` [PENCICLOVIR] the IC50 (MRC5 [1]) was 0.54 µg/mL (≈ 2.13 µM), the IC50 (HEL [7]) was 10 µg/mL (≈ 39.5 µM) and the IC50 (HEL [5]) was 5.6 µg/mL (≈ 22.1 µM). For the same compound, the IC50 (MRC5 [6]) was 1.2 µg/mL (≈ 4.74 µM).

With `O=c1[nH]c(=O)n(CC2(CO)CC2CO)cc1F` (configuration not stated) the CC50 (Vero) was > 500 µg/mL, the IC50 [2] was > 500 µg/mL and the IC50 (HEL [4]) was > 100 µg/mL.

With `O=c1[nH]c(=O)n(CC2(CO)CC2CO)cc1/C=C/Br` (configuration not stated) the CC50 (Vero) was > 500 µg/mL, the IC50 (MRC5 [1]) was 0.77 µg/mL (≈ 2.33 µM) and the IC50 (HEL [7]) was 0.097 µg/mL (≈ 0.293 µM). It also gave an IC50 [2] of 14.5 µg/mL (≈ 43.8 µM), an IC50 (MRC5 [3]) of 0.035 µg/mL (≈ 0.106 µM) and an IC50 (HEL [4]) of 0.027 µg/mL (≈ 0.0815 µM). The IC50 (HEL [5]) was 0.027 µg/mL (≈ 0.0815 µM) and the IC50 (MRC5 [6]) was > 100 µg/mL.

Compound `O=c1[nH]c(=O)n(CC2(CO)CC2CO)cc1/C=C/I` (configuration not stated) has a CC50 (Vero) of 330 µg/mL (≈ 873 µM), an IC50 [2] of 24.6 µg/mL (≈ 65.1 µM) and an IC50 (HEL [4]) of 0.054 µg/mL (≈ 0.143 µM).

With `O=c1[nH]c(=O)n(CC2(CO)CC2CO)cc1Cl` (configuration not stated) the CC50 (Vero) was > 500 µg/mL, the IC50 [2] was 295 µg/mL (≈ 1130 µM) and the IC50 (HEL [4]) was > 100 µg/mL.

In the case of `O=c1[nH]c(=O)n(CC2(CO)CC2CO)cc1Br` (configuration not stated), the CC50 (Vero) is reported as > 500 µg/mL, the IC50 [2] is reported as 215 µg/mL (≈ 705 µM) and the IC50 (HEL [4]) is reported as 97 µg/mL (≈ 318 µM).

For `O=c1[nH]c(=O)n(CC2(CO)CC2CO)cc1I` (configuration not stated), the CC50 (Vero) was > 500 µg/mL, the IC50 [2] was 90 µg/mL (≈ 256 µM) and the IC50 (HEL [4]) was 9.3 µg/mL (≈ 26.4 µM).
